The subject of the assay is HT-29. Nature of the assay: Concentration required to inhibit colony formation by 50% in human colon carcinoma HT-29 cells. The assay is classed as functional, cell-based. Put shortly: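 HT-29 cells grown in Eagle's MEM with 15% heat-inactivated FBS. Exponential-phase cells (2 × 10⁵/mL) plated, treated 16-20 h later with a range of drug concentrations for 30 min at 37 °C in medium with 1% serum. Washed twice, trypsinized, replated in triplicate at 10^2, 10^3, 10^4 cells/25-cm² flask for colony counts. At least two independent experiments; untreated plating efficiency 40-65%.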
The molecule `CCN(CCCl)CCNc1c2ccccc2nc2ccc(OC)cc12` came in with an IC50 of 1100 nM. As to `CCN(CCCl)CCCNc1c2ccccc2nc2ccc(OC)cc12`, the concentration for half-maximal inhibition (IC50) is 370 nM. Under `CCN(CCCl)CCCCCCNc1c2ccccc2nc2ccc(OC)cc12` stands 750 nM; under `CCN(CCCl)CCCCNc1c2ccccc2nc2ccc(OC)cc12`, 250 nM; under `COc1ccc2nc3ccccc3c(NCCN(CCCl)CCCl)c2c1`, 110 nM.

In the case of `CCN(CCCl)CCCCCNc1c2ccccc2nc2ccc(OC)cc12`, the 50% inhibitory concentration (IC50) stood at 700 nM. Under `COc1ccc2nc3ccccc3c(NCCCCN(CCCl)CCCl)c2c1` stands 10 nM. The figure for `COc1ccc2nc3ccccc3c(NCCCN(CCCl)CCCl)c2c1` is 20 nM; for `COc1ccc2nc3ccccc3c(NCCCCCN(CCCl)CCCl)c2c1` it is 30 nM; for `COc1ccc2nc3ccccc3c(NCCCCCCN(CCCl)CCCl)c2c1` it is 60 nM.

Take `CCN(CC)CCCC(C)Nc1c2ccc(Cl)cc2nc2ccc(OC)cc12` (stereo unspecified) [QUINACRINE]: the IC50 was 55000 nM.

Broadly, the IC50 is the concentration that inhibits the measured activity by half. Higher therefore signals weaker potency.
